Here are results for five compounds from ChEMBL document CHEMBL1782004, “Pyrimidine nucleotides with 4-alkyloxyimino and terminal tetraphosphate δ-ester modifications as selective agonists of the P2Y(4) receptor” (J Med Chem, 2011).

Experiment [1] addresses T1, P2Y purinoceptor 4 (Homo sapiens, UniProt P51582). Kind of experiment: Agonist activity at human P2Y4. It is filed as functional.
The target in experiment [2] is T2, P2Y purinoceptor 2 (Homo sapiens, UniProt P41231). Kind of experiment: Agonist activity at human P2Y2. Type of experiment: functional.
The subject of a further experiment is Oocyte. Kind of experiment: Ratio of EC50 for rat P2Y2 expressed in Xenopus oocytes to EC50 for rat P2Y4 expressed in Xenopus oocytes. It is filed as cell-based.
Experiment [3] is described as follows: Ratio of EC50 for P2Y4 to EC50 for P2Y2.
Experiment [4] can be described thus: Ratio of EC50 for P2Y6 to EC50 for P2Y2.
The target of experiment [5] is T1, P2Y purinoceptor 4. Kind of experiment: Agonist activity at human recombinant P2Y4 receptor expressed in human 1321N1 cells assessed as [3H]inositol phosphate production after 30 mins by scintillation proximity assay. It is filed as functional, cell-based. The essentials: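 Stable 1321N1 human astrocytoma lines expressing human P2Y2, P2Y4 or P2Y6 were seeded at 20,000 cells/well two days ahead. They were labelled for 16 h with 1.0 μCi myo-[3H]inositol in serum-free, inositol-free DMEM. Cells were then challenged with agonist in HEPES pH 7.3/HBSS containing LiCl for 30 min at 37°C. The reaction was stopped with ice-cold 50 mM formic acid and [3H]inositol phosphates were read by SPA.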

Another experiment has as its system 1321-N1. Kind of experiment: Ratio of EC50 for human recombinant P2Y6 receptor expressed in human 1321N1 cells to EC50 for human recombinant P2Y4 receptor expressed in human 1321N1 cells. It is filed as cell-based.
A further experiment deals with P2Y purinoceptor 6 (Homo sapiens, UniProt Q15077). Kind of experiment: Agonist activity at human recombinant P2Y6 receptor expressed in human 1321N1 cells assessed as [3H]inositol phosphate production after 30 mins by scintillation proximity assay. It is filed as functional, cell-based. The essentials:
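1321N1 astrocytoma cells stably expressing human P2Y6, seeded 2 days ahead and labelled 16 h with myo-[3H]inositol in serum-free inositol-free DMEM. Agonist added as five-fold concentrate in HEPES pH 7.3/HBSS with 50 mM LiCl, 30 min at 37°C. Stopped with ice-cold 50 mM formic acid. EC50 from four-parameter logistic fit; triplicates, three to six experiments; UDP reference curve.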

The target in experiment [6] is T2, P2Y purinoceptor 2. Kind of experiment: Ratio of EC50 for human recombinant P2Y2 receptor expressed in human 1321N1 cells to EC50 for human recombinant P2Y4 receptor expressed in human 1321N1 cells. Type of experiment: cell-based.
The target in experiment [7] is T2, P2Y purinoceptor 2. Kind of experiment: Agonist activity at human recombinant P2Y2 receptor expressed in human 1321N1 cells assessed as [3H]inositol phosphate production after 30 mins by scintillation proximity assay. It is filed as functional, cell-based. The essentials:
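Stable 1321N1 human astrocytoma lines expressing human P2Y2, P2Y4 or P2Y6 were seeded at 20,000 cells/well two days ahead. Cells were then challenged with agonist in HEPES pH 7.3/HBSS containing LiCl for 30 min at 37°C. The reaction was stopped with ice-cold 50 mM formic acid and [3H]inositol phosphates were read by SPA.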

SMILES strings stand for the structures.

T2 sequence (P41231 whole entry): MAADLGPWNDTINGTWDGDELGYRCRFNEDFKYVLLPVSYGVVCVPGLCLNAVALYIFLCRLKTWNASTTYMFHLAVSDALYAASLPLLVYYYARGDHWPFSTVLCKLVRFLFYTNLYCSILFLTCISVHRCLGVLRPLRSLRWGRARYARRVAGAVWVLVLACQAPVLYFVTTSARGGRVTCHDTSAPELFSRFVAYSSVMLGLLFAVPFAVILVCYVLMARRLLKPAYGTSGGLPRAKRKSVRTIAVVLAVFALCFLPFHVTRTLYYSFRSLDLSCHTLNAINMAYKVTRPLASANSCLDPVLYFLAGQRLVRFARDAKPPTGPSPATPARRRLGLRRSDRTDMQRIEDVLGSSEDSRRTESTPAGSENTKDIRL
T1 sequence (P51582 whole entry): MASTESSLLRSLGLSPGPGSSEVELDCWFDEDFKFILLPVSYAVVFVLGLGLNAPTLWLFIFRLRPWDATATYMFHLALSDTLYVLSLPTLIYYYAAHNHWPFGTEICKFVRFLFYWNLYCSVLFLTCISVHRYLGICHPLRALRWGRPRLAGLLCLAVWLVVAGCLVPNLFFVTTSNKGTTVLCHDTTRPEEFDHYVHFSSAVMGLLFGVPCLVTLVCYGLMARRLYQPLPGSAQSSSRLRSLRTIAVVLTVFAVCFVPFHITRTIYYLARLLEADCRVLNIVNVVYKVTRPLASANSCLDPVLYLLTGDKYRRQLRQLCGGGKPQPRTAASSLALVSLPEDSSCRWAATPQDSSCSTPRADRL
Sequence of P2Y purinoceptor 6 (Q15077 whole entry): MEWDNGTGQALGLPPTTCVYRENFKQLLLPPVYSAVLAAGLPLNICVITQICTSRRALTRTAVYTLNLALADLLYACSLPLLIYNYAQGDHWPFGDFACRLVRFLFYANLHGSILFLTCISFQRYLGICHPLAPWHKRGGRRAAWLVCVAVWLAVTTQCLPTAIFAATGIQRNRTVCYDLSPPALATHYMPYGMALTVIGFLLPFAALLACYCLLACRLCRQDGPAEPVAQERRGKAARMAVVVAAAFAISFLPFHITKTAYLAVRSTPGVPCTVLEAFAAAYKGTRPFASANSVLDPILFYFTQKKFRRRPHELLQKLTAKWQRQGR

In the case of `O=c1ccn([C@@H]2O[C@H](COP(=O)(O)OP(=O)(O)OP(=O)(O)OP(=O)(O)OC[C@H]3O[C@@H](n4ccc(=O)[nH]c4=O)[C@H](O)[C@@H]3O)[C@@H](O)[C@H]2O)c(=O)[nH]1` [DIQUAFOSOL TETRASODIUM], it took 870 nM to reach a half-maximal effect at P2Y purinoceptor 4 [1] (EC50).
Take `[N-]=[N+]=N[C@@H]1[C@H](O)[C@@H](COP(=O)(O)OP(=O)(O)OP(=O)(O)O)O[C@H]1n1ccc(=O)[nH]c1=O`: on P2Y purinoceptor 2 [2], a half-maximal response (EC50) required 5000 nM.
With `O=P(O)(O)OP(=O)(O)OP(=O)(O)OC[C@H]1O[C@@H](n2cnc3c(O)ncnc32)[C@H](O)[C@@H]1O`, the Ratio EC50 with Oocyte came to 13.
Consider `O=c1ccn([C@@H]2O[C@H](COP(=O)(O)OP(=O)(O)OP(=O)(O)OP(=O)(O)O[C@H]3O[C@H](CO)[C@@H](O)[C@H](O)[C@H]3O)[C@@H](O)[C@H]2O)c(=O)[nH]1`, for which the values for the Ratio EC50 in [3] and in experiment [4] were 7 and 26, respectively.
With `O=c1ccn([C@@H]2O[C@H](COP(=O)(O)OP(=O)(O)OP(=O)(O)OP(=O)(O)O[C@H]3O[C@H](CO)[C@@H](O)[C@H](F)[C@H]3O)[C@@H](O)[C@H]2O)c(=O)[nH]1`, the concentration giving a half-maximal response (EC50) worked out at 62 nM on P2Y purinoceptor 4 [5], 950 nM at P2Y purinoceptor 6 and 710 nM at P2Y purinoceptor 2 [7]. Moreover, the Ratio EC50 in the experiment with 1321-N1 is 15.3; on P2Y purinoceptor 2 [6] it was 11.5.
